Columns and labels:
dengue virus type 2 = assay: Antiviral activity against Dengue virus serotype 2 replicon harboring GVD mutant infected in HuH7 cells assessed as reduction in viral RNA translation at 2 uM measured at 6 hrs post infection by luciferase reporter gene assay relative to control; type: functional; design: scale not given: the % may be the effect or the level left
Outline: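 Huh7 cells transfected with in vitro-transcribed nonreplicative DENV2(GVD) reporter replicon RNA, then treated immediately with compound at 2 or 10 μM. Intracellular firefly luciferase activity read 6 h post-transfection as a measure of RNA translation and expressed relative to DMSO-treated samples. Mean ± SD of experimental duplicates, n = 3 repeats.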

[1] = Half life in Swiss albino mouse at 10 mg/kg, po by LC/MS/MS method; type: ADME, organism-based; settings: in vivo
Outline: (§1)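 Mouse pharmacokinetics after intravenous, oral or intraperitoneal dosing; plasma parameters derived were T1/2, Tmax, Cmax, AUClast, AUCinf, clearance, Vss and oral bioavailability F.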

[2] = Cmax in Swiss albino mouse at 10 mg/kg, po by LC/MS/MS method; type: ADME, organism-based; design: dose 10 mg/kg, route oral; settings: in vivo; outline: as §1
[3] = target: T1, Discoidin domain-containing receptor 2 (Homo sapiens, UniProt Q16832); assay: Inhibition of GST-tagged human DDR2 cytoplasmic domain (427 to 855 residues) expressed in baculovirus expression system by LanthaScreen assay
T1 sequence (Q16832 whole entry): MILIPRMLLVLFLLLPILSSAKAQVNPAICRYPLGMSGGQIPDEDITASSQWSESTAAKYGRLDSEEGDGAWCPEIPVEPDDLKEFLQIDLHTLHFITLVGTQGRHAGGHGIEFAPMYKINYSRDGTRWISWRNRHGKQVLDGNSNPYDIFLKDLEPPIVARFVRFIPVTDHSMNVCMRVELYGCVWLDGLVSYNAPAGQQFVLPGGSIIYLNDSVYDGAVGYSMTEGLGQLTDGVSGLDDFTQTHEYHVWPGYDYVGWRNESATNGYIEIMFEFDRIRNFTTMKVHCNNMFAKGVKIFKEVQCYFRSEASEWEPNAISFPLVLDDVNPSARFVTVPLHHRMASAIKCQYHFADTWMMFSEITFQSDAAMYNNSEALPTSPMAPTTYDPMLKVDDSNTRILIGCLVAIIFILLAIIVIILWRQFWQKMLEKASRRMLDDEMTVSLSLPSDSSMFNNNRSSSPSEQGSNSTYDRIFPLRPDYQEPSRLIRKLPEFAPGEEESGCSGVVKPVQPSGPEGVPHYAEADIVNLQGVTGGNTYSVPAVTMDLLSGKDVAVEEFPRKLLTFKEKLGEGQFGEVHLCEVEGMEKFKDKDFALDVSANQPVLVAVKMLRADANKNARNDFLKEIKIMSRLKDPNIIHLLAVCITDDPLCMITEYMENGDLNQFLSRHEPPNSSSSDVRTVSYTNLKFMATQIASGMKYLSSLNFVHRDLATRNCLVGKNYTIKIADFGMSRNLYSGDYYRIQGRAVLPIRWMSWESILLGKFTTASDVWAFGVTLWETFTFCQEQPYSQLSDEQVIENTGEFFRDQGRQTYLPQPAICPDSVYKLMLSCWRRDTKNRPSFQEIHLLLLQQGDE
Outline: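 IC50 against DDR1 and DDR2 determined with LanthaScreen binding assays.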

[4] = AUC (infinity) in Swiss albino mouse at 2 mg/kg, iv by LC/MS/MS method; type: ADME, organism-based; design: dose 2 mg/kg, route intravenous, time infinity; settings: in vivo
[5] = Half life in mouse hepatic microsomes at 1 uM in presence of NADPH by LC-MS/MS method; type: ADME, Microsome; settings: liver microsomes
Outline: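 Compound incubated with mouse liver microsomes; half-life (T1/2, min) of the compound reported as a measure of metabolic stability.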

[6] = AUC (infinity) in Swiss albino mouse at 50 mg/kg, ip by LC/MS/MS method; type: ADME, organism-based; design: dose 50 mg/kg, time infinity, route intraperitoneal; settings: in vivo
[7] = AUClast in Swiss albino mouse at 10 mg/kg, po by LC/MS/MS method; type: ADME, organism-based; design: dose 10 mg/kg, time 0 - last, route oral; settings: in vivo
[8] = target: Serine/threonine-protein kinase pim-1 (Homo sapiens, UniProt P11309); assay: Inhibition of recombinant full length His-tagged human PIM1 expressed in baculovirus expression system by Z'-Lyte assay
Sequence of Serine/threonine-protein kinase pim-1 (P11309 whole entry): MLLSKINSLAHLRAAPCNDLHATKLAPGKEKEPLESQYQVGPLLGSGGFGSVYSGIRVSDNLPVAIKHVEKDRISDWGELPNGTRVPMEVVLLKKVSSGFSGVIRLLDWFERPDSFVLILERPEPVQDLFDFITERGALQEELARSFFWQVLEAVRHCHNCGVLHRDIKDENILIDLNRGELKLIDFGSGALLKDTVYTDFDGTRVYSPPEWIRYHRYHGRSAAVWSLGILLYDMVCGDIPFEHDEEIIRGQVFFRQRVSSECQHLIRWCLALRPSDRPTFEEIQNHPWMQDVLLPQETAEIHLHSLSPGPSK
Outline: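 IC50 against PIM1, PIM2, BTK and BMX determined with Z′-Lyte kinase activity assays.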

In the case of `Cc1ccc(-n2c(=O)ccc3ccc4ccc(-c5cnn(C)c5)cc4c32)cc1NC(=O)/C=C/CN(C)C`, the Activity (dengue virus type 2) is reported as 65%, the half-life [1] is reported as 91.8 min and the Cmax [2] is reported as 40.4 ng/mL. It also gave an IC50 [3] of over 10000 nM, an AUC(0-inf) [4] of 167 ng·h/mL and a half-life at 1 µM [5] of 15.6 min. The AUC(0-inf) [6] was 8550 ng·h/mL, the AUC(0-t) [7] was 95.4 ng·h/mL and the IC50 [8] was 1790 nM.

Source: ChEMBL document CHEMBL4041550, “Structure-Activity Relationship Study of QL47: A Broad-Spectrum Antiviral Agent” (ACS Med Chem Lett, 2017)
